Calls of active or inactive are those of the source. No cut-off for these calls is given here.
Columns and labels:
Quadruplex DNA [1] = assay: Stabilization of c-Myc G4 quadruplex DNA assessed as change in melting temperature at 10 mol.equiv by circular dichroism melting assay; type: nucleic-acid assay
How it was run: (§1)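 CD melting from 20 to 100 °C at 1 °C/min, monitored at 264 nm (c-Kit1, c-Kit2, c-Myc, Tel23-p), 287 nm (Tel23-h) or 280 nm (hairpin). Ligand was at 10 mol equiv with folded DNA (15 μM G4, 30 μM hairpin). ΔTm is Tm with ligand minus Tm without, from curve fits, averaged over triplicates.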

Quadruplex DNA [2] = assay: Stabilization of parallel Tel23 G4 quadruplex DNA assessed as change in melting temperature at 10 mol.equiv by circular dichroism melting assay; type: nucleic-acid assay; how it was run: as §1
[3] = Stabilization of hairpin-duplex DNA assessed as change in melting temperature at 10 mol.equiv by circular dichroism melting assay; how it was run: as §1
[4] = Displacement of Thiazole orange from hairpin duplex DNA incubated for 3 mins by spectrofluorimetry
How it was run: (§2)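 Pre-folded DNA (0.25 μM) in K phosphate/KCl buffer was mixed with thiazole orange: 0.50 μM for G4s, 0.75 μM for duplex. Ligand was added stepwise from 0.5 to 10 equiv, with 3 min equilibration at 20 °C after each addition. Excitation 495 nm; emission read at 543 nm. Displacement % = 100 − (F/F0 × 100). DC50 is the concentration giving 50% displacement.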

Quadruplex DNA [5] = assay: Displacement of Thiazole orange from parallel Tel23 G4 quadruplex DNA incubated for 3 mins by spectrofluorimetry relative to control; type: nucleic-acid assay; how it was run: as §2
Quadruplex DNA [6] = assay: Binding affinity at FAM/TAMRA-tagged c-Kit2 G4 quadruplex DNA assessed as melting temperature at 2 uM by FRET melting assay (reference value: 69.7 +/- 0.3 degreeC); type: nucleic-acid assay
How it was run: (§3)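 Dual FAM/TAMRA-labelled oligos (0.2 μM) in 20 mM K phosphate pH 7.0 with 5 mM KCl, annealed 90 °C 5 min, slow-cooled overnight, held 4 °C 24 h. The Tel21 parallel form was annealed at high DNA concentration. Ligand 2 μM. Unlabelled ds12 duplex competitor at 0, 5 or 10 μM final. Tm was read from FRET melting curves.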

Quadruplex DNA [7] = assay: Binding affinity at FAM/TAMRA-tagged c-Kit2 G4 quadruplex DNA assessed as melting temperature at 2 uM in presence of 25 fold excess duplex DNA by FRET melting assay (reference value: 69.7 +/- 0.3 degreeC); type: nucleic-acid assay; how it was run: as §3
U2OS [8] = assay: Cytotoxicity against human U2OS cells assessed as reduction in cell viability incubated for 24 hrs followed by 48 hrs of recovery in drug-free medium by MTT assay; type: functional, cell-based
How it was run: (§4)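 Cells grown in DMEM with 10% FBS and 1% glutamine at 37 °C, 5% CO2, and seeded 25 × 10^4 per well. Treatment began 24 h after seeding and lasted 1 or 24 h, followed by 48 h in drug-free medium. MTT was added for 1 h at 37 °C, then DMSO solubilization and absorbance at 595 nm. IC50 came from linear regression; two independent experiments, each in triplicate.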

HeLa = assay: Cytotoxicity against human HeLa cells assessed as reduction in cell viability incubated for 24 hrs followed by 48 hrs of recovery in drug free medium by MTT assay; type: functional, cell-based; how it was run: as §4
U2OS [9] = assay: Induction of DNA damage in human U2OS cells assessed as increase in gammaH2AX phosphorylation at S139 at 10 uM incubated for 4 hrs by immunofluorescence microscopy; type: functional, cell-based
How it was run: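 U2OS cells were treated with 10 μM for 4 h, pre-extracted 3 min with CSK buffer containing 0.5% Triton X-100, and fixed in 2% paraformaldehyde. Co-stained 1 h for 53BP1 and γH2AX, with DAPI counterstain. Foci were counted per nucleus and normalized to the untreated mean, across three biological replicates.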

Quadruplex DNA [10] = assay: Effect on c-Kit1 G4 quadruplex DNA architecture at 10 mol.equiv by circular dichroism spectral analysis; type: nucleic-acid assay
How it was run: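 CD spectra of 15 μM G4s or 30 μM hairpin in 20 mM K phosphate pH 7.0 with 5 mM KCl, after annealing. Recorded at 20 °C over 230–360 nm, three scans averaged, buffer baseline subtracted. Ligand was added at 10 mol equiv to the folded DNA from a 10 mM DMSO stock.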

Activity (Quadruplex DNA [1]): Active
Activity (Quadruplex DNA [2]): Active
Activity [3]: Active
DC50 [4]: 8570 nM
inhibition (Quadruplex DNA [5]): 80%
Tm (Quadruplex DNA [6]): 77.9 °C
Tm (Quadruplex DNA [7]): 76.4 °C
Activity (Quadruplex DNA [10]): inactive
Structure (SMILES): CC(C)(C)c1cc(/C=N/NC(=N)N)c(O)c(/C=C2/C(=O)Nc3c2ccc2ccccc32)c1.Cl
IC50 (U2OS [8]): 2060 nM
IC50 (HeLa): 750 nM
Activity (U2OS [9]): Active

Reference: ChEMBL document CHEMBL4402581, “Monohydrazone Based G-Quadruplex Selective Ligands Induce DNA Damage and Genome Instability in Human Cancer Cells” (J Med Chem, 2020)
